Calls of active or inactive are those of the source. No cut-off for these calls is given here.
What was measured:
Rattus norvegicus [1] = species on record: Rattus norvegicus; experiment: Inhibition of testosterone-induced prostate weight increase in Sprague-Dawley rat by modified Hersherberger assay; format: functional, Prostate gland
Summary of the method: (§1)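 Rats castrated at three weeks old, then dosed orally by gavage once daily for five days in 30% (w/v) hydroxypropyl-β-cyclodextrin, together with testosterone propionate 0.1 mg/day (about 1.3 mg/kg) s.c. in sesame oil. At necropsy, ventral prostate wet weight was measured. Values are body-weight-adjusted means of three or four animals.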

Rattus norvegicus [2] = species on record: Rattus norvegicus; experiment: Reduction of testosterone-induced prostate weight increase in Sprague-Dawley rat by modified Hersherberger assay relative to control; format: functional, Prostate gland; set-up: concentration or dose not given beside the values; summary of the method: as §1

| SMILES | ID50 (Rattus norvegicus [1]) [mg/day] | Activity (Rattus norvegicus [2]) [%] | Activity (Rattus norvegicus [2]; Prostate gland) |
| --- | --- | --- | --- |
| CC(C)(O)c1[nH]c2cc(C(F)(F)F)c(C#N)cc2c1Cl | >3 |  |  |
| CCC(C)(O)c1cc2cc([N+](=O)[O-])c(C(F)(F)F)cc2[nH]1 (stereo not given) |  | 63 |  |
| CC(O)(CO)c1cc2cc([N+](=O)[O-])c(C(F)(F)F)cc2[nH]1 (stereo not given) |  | 58 |  |
| CSCC(C)(O)c1cc2cc([N+](=O)[O-])c(C(F)(F)F)cc2[nH]1 (stereo not given) |  | 66 |  |
| CC(O)(c1cc2cc(C#N)c(C(F)(F)F)cc2[nH]1)C(F)(F)F (single isomer, unassigned; (+)) | 0.43 | 76 |  |
| CC(O)(c1[nH]c2cc(C(F)(F)F)c(C#N)cc2c1I)C(F)(F)F (stereo not given) |  | 79 |  |
| CC(C)(O)c1cc2cc([N+](=O)[O-])c(C(F)(F)F)cc2[nH]1 |  | 32 |  |
| C=Cc1c(C(C)(C)O)[nH]c2cc(C(F)(F)F)c([N+](=O)[O-])cc12 |  |  | inactive |
| CC(C)(O)c1[nH]c2cc(C(F)(F)F)c([N+](=O)[O-])cc2c1I |  | 59 |  |
| Cc1c(C(C)(C)O)[nH]c2cc(C(F)(F)F)c(C#N)cc12 |  | 55 |  |
| CC(O)(c1cc2cc(C#N)ccc2[nH]1)C(F)(F)F (stereo not given) |  | 55 |  |
| CC(O)(c1cc2cc(C#N)c(C(F)(F)F)cc2[nH]1)C(F)(F)F (stereo in doubt; 6i) |  | 82 |  |
| CC(O)(CCl)c1cc2cc([N+](=O)[O-])c(C(F)(F)F)cc2[nH]1 (stereo not given) |  | 38 |  |
| CC(O)(c1cc2cc(C#N)c(C(F)(F)F)cc2[nH]1)C(F)(F)F (single isomer, unassigned; (-)) | 0.13 | 80 |  |
| CC(C)(O)c1[nH]c2cc(C(F)(F)F)c([N+](=O)[O-])cc2c1Br |  | 71 |  |
| CC(C)(O)c1[nH]c2cc(C(F)(F)F)c([N+](=O)[O-])cc2c1C#N |  | 56 |  |
| CC(O)(c1[nH]c2cc(C(F)(F)F)c(C#N)cc2c1Cl)C(F)(F)F (stereo not given) |  | 66 |  |
| Cn1c(C(C)(O)C(F)(F)F)cc2cc(C#N)c(C(F)(F)F)cc21 (stereo not given) |  | 90 |  |
| CC(O)(c1cc2cc(Cl)c(C(F)(F)F)cc2[nH]1)C(F)(F)F (stereo not given) |  | 30 |  |
| CC(O)c1cc2cc([N+](=O)[O-])c(C(F)(F)F)cc2[nH]1 (stereo not given) |  |  | inactive |
| CC(O)(c1cc2cc([N+](=O)[O-])c(C(F)(F)F)cc2[nH]1)C(F)(F)F (stereo not given) |  | 78 |  |
| CC(C)(O)c1[nH]c2cc(C(F)(F)F)c(C#N)cc2c1I | 1.1 | 81 |  |
| CC(C)(O)c1[nH]c2cc(C(F)(F)F)c([N+](=O)[O-])cc2c1Cl |  | 81 |  |
| Cc1c(C(C)(C)O)[nH]c2cc(C(F)(F)F)c([N+](=O)[O-])cc12 |  | 37 |  |
| CC(O)(CS(=O)(=O)c1ccc(F)cc1)C(=O)Nc1ccc(C#N)c(C(F)(F)F)c1 (stereo not given) [BICALUTAMIDE] | 0.29 | 75 |  |
| CC(C)(O)c1[nH]c2cc(C(F)(F)F)c(C#N)cc2c1Br | 0.8 |  |  |
